Measurements reported in ChEMBL document CHEMBL3763097, “Synthesis and biological evaluation of 5,10-dihydro-11H-dibenzo[b,e][1,4]diazepin-11-one structural derivatives as anti-cancer and apoptosis inducing agents” (Eur J Med Chem, 2016).
Active and inactive are the calls of the source. The calls are words filed in the database; no cut-off is given here.

Experiments:
MDA-MB-231 [1] = test: Induction of apoptosis in human MDA-MB-231 cells assessed as necrotic cells at 1 uM after 24 hrs by Annexin V-FITC/PI dual staining based flow cytometry (reference value: 1.9%); assay type: functional
MDA-MB-231 [2] = test: Induction of apoptosis in human MDA-MB-231 cells assessed as early apoptotic cells at 0.5 uM after 24 hrs by Annexin V-FITC/PI dual staining based flow cytometry (reference value: 0.3%); assay type: functional
A549 [3] = test: Cell cycle arrest in human A549 cells assessed as accumulation at S phase at 1 uM after 24 to 48 hrs by propidium iodide staining based flow cytometry (reference value: 18.3%); assay type: functional
Method in brief: (§1)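 Cells were seeded at 1×10^6 per well and treated 24 h later with 0.5, 1 or 2 µM compound; DMSO-treated cells served as control. Methods give harvest at 48 h (floating plus trypsinised cells); the figure legend says 24 h. Cells were fixed in 70% ethanol for 30 min at 4 °C and stained with PI, Triton X-100 and RNase A for 15 min in the dark. 10000 events were counted by flow cytometry.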

MDA-MB-231 [4] = test: Induction of apoptosis in human MDA-MB-231 cells assessed as necrotic cells at 0.5 uM after 24 hrs by Annexin V-FITC/PI dual staining based flow cytometry (reference value: 1.9%); assay type: functional
A549 [5] = test: Disruption of mitochondrial membrane potential in human A549 cells at 0.5 to 2 uM after 48 hrs by Rhodamine-123 staining based spectrofluorometry; assay type: functional
Method in brief: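 Cells were seeded at 5×10^5 cells/mL overnight and treated with 0.5, 1 and 2 µM compound; the methods say 24 h and the results text says 48 h. Trypsinised cells were washed and stained with rhodamine-123 (2 µM in PBS) for 30 min at room temperature in the dark, washed and read by spectrofluorometer. Data are mean ± SD of three independent experiments.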

MDA-MB-231 [6] = test: Antimigratory activity in human MDA-MB-231 cells at 0.5 to 2 uM measured after 24 to 48 hrs by wound healing assay; assay type: functional, cell-based
Method in brief: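 Wound-healing assay. Cells were seeded at 5×10^5 per well and grown 24 h to a confluent monolayer, then scratched once across the middle with a sterile pipette tip and washed twice with PBS. Compound was added at 0.5, 1 and 2 µM. Wound closure was photographed by phase-contrast microscopy at 0, 24 and 48 h in three or more random fields.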

MDA-MB-231 (human) = test: Induction of apoptosis in human MDA-MB-231 cells assessed as early apoptotic cells at 2 uM after 24 hrs by Annexin V-FITC/PI dual staining based flow cytometry (reference value: 5.3%)
MDA-MB-231 [7] = test: Cell cycle arrest in human MDA-MB-231 cells assessed as accumulation at G2/M phase at 0.5 uM after 24 to 48 hrs by propidium iodide staining based flow cytometry (reference value: 20.2%); assay type: functional; method in brief: as §1
A549 [8] = test: Cell cycle arrest in human A549 cells assessed as accumulation at G0/G1 phase at 0.5 uM after 24 to 48 hrs by propidium iodide staining based flow cytometry (reference value: 49.1%); assay type: functional; method in brief: as §1
A549 [9] = test: Induction of apoptosis in human A549 cells assessed as viable cells at 2 uM after 24 hrs by Annexin V-FITC/PI dual staining based flow cytometry (reference value: 85%); assay type: functional; details: A549, 24 h, read-out: Activity
MDA-MB-231 [10] = test: Induction of apoptosis in human MDA-MB-231 cells assessed as early apoptotic cells at 1 uM after 24 hrs by Annexin V-FITC/PI dual staining based flow cytometry (reference value: 0.3%); assay type: functional
MDA-MB-231 [11] = test: Cell cycle arrest in human MDA-MB-231 cells assessed as accumulation at G2/M phase at 2 uM after 24 to 48 hrs by propidium iodide staining based flow cytometry (reference value: 20.2%); assay type: functional; method in brief: as §1
MDA-MB-231 [12] = test: Cell cycle arrest in human MDA-MB-231 cells assessed as accumulation at G0/G1 phase at 1 uM after 24 to 48 hrs by propidium iodide staining based flow cytometry (reference value: 74.4%); assay type: functional; method in brief: as §1
A549 [13] = test: Induction of apoptosis in human A549 cells assessed as late apoptotic cells at 0.5 uM after 24 hrs by Annexin V-FITC/PI dual staining based flow cytometry (reference value: 4.5%); assay type: functional
A549 (human) = test: Induction of apoptosis in human A549 cells assessed as late apoptotic cells at 2 uM after 24 hrs by Annexin V-FITC/PI dual staining based flow cytometry (reference value: 6.2%)
A549 [14] = test: Induction of apoptosis in human A549 cells assessed as necrotic cells at 2 uM after 24 hrs by Annexin V-FITC/PI dual staining based flow cytometry (reference value: 5.2%); assay type: functional
MDA-MB-231 [15] = test: Induction of apoptosis in human MDA-MB-231 cells assessed as viable cells at 0.5 uM after 24 hrs by Annexin V-FITC/PI dual staining based flow cytometry (reference value: 91%); assay type: functional; details: MDA-MB-231, 24 h, read-out: Activity
MDA-MB-231 [16] = test: Induction of apoptosis in human MDA-MB-231 cells assessed as late apoptotic cells at 0.5 uM after 24 hrs by Annexin V-FITC/PI dual staining based flow cytometry (reference value: 6.2%); assay type: functional
A549 [17] = test: Cytotoxicity against human A549 cells assessed as inhibition of colony formation after 24 hrs by methylene blue staining-based assay; assay type: functional, cell-based
Method in brief: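 Clonogenic assay. Cells were plated at 500 per well and allowed to adhere 24 h. Compound was added at 0.1, 1 and 10 µM for 24 h, then medium was replaced and cells grown a further 14 days. Colonies were fixed with 4% paraformaldehyde, stained with 0.5% methylene blue in PBS for 30 min, rinsed and photographed.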

A549 [18] = test: Induction of apoptosis in human A549 cells after 24 hrs by Annexin V-FITC/PI dual staining based flow cytometry; assay type: functional, cell-based
MDA-MB-231 [19] = test: Cell cycle arrest in human MDA-MB-231 cells assessed as accumulation at S phase at 0.5 uM after 24 to 48 hrs by propidium iodide staining based flow cytometry (reference value: 4.6%); assay type: functional; method in brief: as §1
A549 [20] = test: Cell cycle arrest in human A549 cells assessed as accumulation at G2/M phase at 0.5 uM after 24 to 48 hrs by propidium iodide staining based flow cytometry (reference value: 22.3 to 31%); assay type: functional; method in brief: as §1
MDA-MB-231 [21] = test: Induction of apoptosis in human MDA-MB-231 cells assessed as condensation of nuclei at 0.5 to 2 uM after 48 hrs by Hoechst […] staining based fluorescence microscopy; assay type: functional, cell-based
Method in brief: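 Cells at 25×10^4 per well were allowed to adhere 24 h, then treated with 0.5, 1 and 2 µM compound for 48 h at 37 °C. After a PBS wash they were stained with Hoechst […] (5 µg/mL) for 30 min at room temperature and washed twice. Nuclear morphology was viewed by fluorescence microscopy (ex 350/em 460 nm).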

A549 [22] = test: Cell cycle arrest in human A549 cells assessed as accumulation at G0/G1 phase at 1 uM after 24 to 48 hrs by propidium iodide staining based flow cytometry (reference value: 49.1%); assay type: functional; method in brief: as §1
A549 [23] = test: Induction of apoptosis in human A549 cells assessed as early apoptotic cells at 1 uM after 24 hrs by Annexin V-FITC/PI dual staining based flow cytometry (reference value: 5.3%); assay type: functional

O=C1c2ccccc2Nc2ccccc2N1Cc1cn(Cc2ccccc2)nn1
Activity (MDA-MB-231 [1]): 1.4% | Activity (MDA-MB-231 [2]): 16.8% | Activity (A549 [3]): 15.3% | Activity (MDA-MB-231 [4]): 2.5% | Activity (A549 [5]): 15% | inhibition (MDA-MB-231 [6]): Dose-dependent effect | Activity (MDA-MB-231 (human)): 15.4% | Activity (MDA-MB-231 [7]): 22.3% | Activity (A549 [8]): 42.8% | viability at 2 µM (A549 [9]): 63.8% | Activity (MDA-MB-231 [10]): 14.2% | Activity (MDA-MB-231 [11]): 63.4% | Activity (MDA-MB-231 [12]): 60.1% | Activity (A549 [13]): 12.7% | Activity (A549 (human)): 15.6% | Activity (A549 [14]): 3.8% | viability at 0.5 µM (MDA-MB-231 [15]): 70% | Activity (MDA-MB-231 [16]): 10.1% | inhibition (A549 [17]): Dose-dependent effect | Activity (A549 [18]): Dose-dependent effect | Activity (MDA-MB-231 [19]): 1.2% | Activity (A549 [20]): 36.6% | Activity (MDA-MB-231 [21]): Active | Activity (A549 [22]): 39.8% | Activity (A549 [23]): 14.5%
